A1 apoptosis 2: blocks A1, raising caspase activity. caspase activation, % (test concentration not listed). AID 2465. MEF A1-2A-BIM cells, caspase-Glo luminescence, 3 h; percent of clofoctol response, DMSO zero. 24,000 tested, under 10 active; in the data active = caspase activation above about 5.9%; inconclusive = no clear call, values can overlap the other calls; inactive = below about 2.2%
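System: mouse embryonic fibroblasts co-expressing A1 and BIM (A1-2A-BIM), primed for A1 dependence; amount: 2500 cells/well; doses: 50 nL pinned compound; schedule: cells settled overnight, compound exposure 3 h at 37 °C, 5% CO2; detection: Caspase-Glo 3/7 luminescence, 1 h at room temperature; read-out: Caspase-3/7 activation, seen as rise in luminescence signal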
T cruzi HTS: intracellular Trypanosoma cruzi inhibition; intracellular Trypanosoma cruzi in host cells, plate reader; activity score (inhibition), % at 5.01 µM; hit rate 4.9% among 22,000; AID 651903; in the data active = activity score above about 55%; inconclusive = no clear call, values can overlap the other calls;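 also: parasites and compound incubated about four days before reading; 0% = median of neutral control wells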
INS-1E ATP HTS: rescue of cytokine-induced death in INS-1E beta cells. INS-1E cytokine-induced death, ATP luminescence, 48 h; normalised: neutral wells 0, positive control 100. protection from cytokine-induced ATP loss, % at 10 µM. hit rate 0.1% among 20,000. AID 488910;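 active = mean replicate protection from cytokine-induced ATP loss at least 50% and at least 75% of replicates each reaching 50%; inconclusive = meets only one of the two criteria, mean or replicate share; inactive = fails both the mean and replicate share criteria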
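Test system: INS-1E rat cells | Quantity: 8000 cells per well | Medium: Phenol-red-free RPMI with 5% fetal bovine serum | Reagent: Cytokine cocktail of IFN-γ, TNF-α and IL-1β | Doses: One compound concentration, pin transfer | Timing: 48 h co-treatment, 10 min post-lysis read | Technique: Luminescent ATP assay (CellTiter-Glo)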
Active calls of the source: *; ? = inconclusive; nt = no result shown. Many of the other results were omitted from the sample, so hits are more common in it than they were.

SMILES | A1 apoptosis 2 | T cruzi HTS | INS-1E ATP HTS
COc1cc(/C=N/NC(=O)c2ccccc2O)cc(OC)c1OC | 0 | -33 | -41
C[C@@H]1CN([C@@H](C)CO)C(=O)Cc2cc(NS(=O)(=O)c3ccc(F)cc3)ccc2O[C@H]1CN(C)C(=O)Nc1ccccc1 | 3 | nt | nt
COc1ccc(/C=N/NC(=O)CCCCCCC(=O)Nc2ccccc2O)c(O)c1 | nt | 26 | -6
C[C@@H]1CCCCO[C@H](CN(C)C(=O)Nc2ccc(C(F)(F)F)cc2)[C@H](C)CN([C@H](C)CO)C(=O)c2cc(NC(=O)C3CCCCC3)ccc2O1 | -1 | nt | nt
C[C@H]1CN([C@@H](C)CO)C(=O)Cc2cc(NS(=O)(=O)c3ccc(F)cc3)ccc2O[C@H]1CN(C)Cc1ccc(Cl)c(Cl)c1 | nt | 40 | -15
O=C1O[C@@H](c2ccccc2)[C@@H](c2ccccc2)N2[C@@H](c3ccc(O)cc3)[C@]3(C(=O)Nc4ccc(C#CCCO)cc43)[C@@H](C(=O)O)[C@H]12 | -1 | nt | nt
C[C@@H]1CN([C@H](C)CO)C(=O)c2cc(NC(=O)Cn3cnnn3)ccc2O[C@H]1CN(C)Cc1ccc(C(=O)Nc2ccccc2N)cc1 | -2 | 29 | -12
C[C@@H]1CN([C@@H](C)CO)C(=O)c2cccc(NC(=O)c3ccncc3)c2O[C@@H]1CN(C)C(=O)Nc1ccc(C(F)(F)F)cc1 | -1 | nt | nt
OCC1CC(c2ccccc2)=NO1 (stereo unspecified) | -1 | nt | nt
C[C@@H]1CN([C@H](C)CO)C(=O)Cc2cc(NS(=O)(=O)c3ccc(F)cc3)ccc2O[C@H]1CN(C)Cc1ccc(Cl)c(Cl)c1 | nt | 77* | -25
C[C@H](CO)N1C[C@H](C)[C@H](CN(C)C(=O)Nc2cccc3ccccc23)Oc2ncc(C#Cc3cccc(F)c3)cc2C1=O | nt | 66* | nt
C[C@H](CO)N1C[C@H](C)[C@@H](CN(C)Cc2ccc(C(F)(F)F)cc2)Oc2ccc(NC(=O)Nc3ccc(F)cc3)cc2C1=O | 0 | 12 | -62
CC(C)NC(=O)Nc1ccc2c(c1)CC(=O)N([C@H](C)CO)C[C@H](C)[C@H](CN(C)Cc1ccc(-c3ccccc3)cc1)O2 | 0 | 67* | -21
C[C@H](CO)N1C[C@H](C)[C@@H](CN(C)S(=O)(=O)c2cn(C)cn2)Oc2c(cccc2N(C)C)C1=O | -1 | 59* | 6
Cc1ccc(S(=O)(=O)N(C)C[C@@H]2Oc3c(NC(=O)Nc4cccc5ccccc45)cccc3C(=O)N([C@@H](C)CO)C[C@H]2C)cc1 | 0 | 0 | 62*
C[C@H]1CN([C@@H](C)CO)C(=O)Cc2cc(NC(=O)Nc3ccc(F)cc3)ccc2O[C@@H]1CN(C)Cc1ccc(Oc2ccccc2)cc1 | nt | 70* | -25
C[C@@H]1CN([C@@H](C)CO)C(=O)Cc2cc(NS(=O)(=O)c3ccccc3)ccc2O[C@H]1CN(C)S(=O)(=O)c1ccc(Cl)cc1 | 0 | nt | nt
C[C@H]1CCCCO[C@H](CN(C)S(=O)(=O)c2cn(C)cn2)[C@@H](C)CN([C@@H](C)CO)C(=O)c2cc(NS(=O)(=O)c3cn(C)cn3)ccc2O1 | -1 | nt | nt
COc1ccc(NC(=O)Nc2ccc3c(c2)CC(=O)N([C@@H](C)CO)C[C@@H](C)[C@@H](CN(C)Cc2ccc(Oc4ccccc4)cc2)O3)cc1 | 2 | 60* | -12
COc1ccc(NC(=O)Nc2ccc3c(c2)C(=O)N([C@@H](C)CO)C[C@@H](C)[C@@H](CN(C)Cc2ccccc2)OCCCC[C@H](C)O3)cc1 | 0 | nt | nt
C[C@@H]1CN([C@H](C)CO)C(=O)Cc2cc(NC(=O)Nc3ccc4c(c3)OCO4)ccc2O[C@@H]1CN(C)Cc1ccc2c(c1)OCO2 | 0 | 22 | -14
C[C@@H]1CN([C@@H](C)CO)C(=O)Cc2cc(NC(=O)CCC(F)(F)F)ccc2O[C@@H]1CN(C)Cc1ccccc1 | 1 | 17 | -7
O=C(CCCCC(=O)N/N=C/c1ccccc1[N+](=O)[O-])NO | -1 | 12 | 14
Cc1ccc(S(=O)(=O)Nc2ccc3c(c2)C(=O)N([C@@H](C)CO)C[C@H](C)[C@@H](CN(C)Cc2ccc(Cl)c(Cl)c2)O3)cc1 | nt | 32 | 0
C[C@@H]1CN([C@@H](C)CO)C(=O)c2cccc(NC(=O)c3nc4ccccc4s3)c2O[C@H]1CN(C)Cc1ccccc1 | 0 | 37 | -14
SMILES | A1 apoptosis 2 | T cruzi HTS | INS-1E ATP HTS
C[C@@H]1CN([C@H](C)CO)C(=O)c2cccc(NC(=O)c3cnccn3)c2O[C@H]1CN(C)Cc1ccc(C(=O)Nc2ccccc2N)cc1 | nt | 54 | -12
C=CC(CO)NS(=O)(=O)c1ccc(Br)cc1 (stereo unspecified) | -1 | nt | nt
COc1ccc(CN(C)C[C@@H]2Oc3ccc(NC(=O)Cc4ccccc4)cc3CC(=O)N([C@@H](C)CO)C[C@@H]2C)cc1 | 0 | 67* | -4
Cc1ccc(S(=O)(=O)Nc2ccc3c(c2)C(=O)N([C@H](C)CO)C[C@@H](C)[C@H](CN(C)S(C)(=O)=O)O3)cc1 | 0 | -6 | 4
Cc1ccc(S(=O)(=O)N(C)C[C@@H]2OCCCC[C@@H](C)Oc3ccc(NC(=O)Nc4ccc(C(F)(F)F)cc4)cc3C(=O)N([C@H](C)CO)C[C@@H]2C)cc1 | nt | 70* | -23
C[C@H]1CN([C@@H](C)CO)C(=O)c2cccc(NC(=O)c3nc4ccccc4s3)c2O[C@@H]1CN(C)Cc1ccccc1 | nt | 51 | -34
C[C@H](CO)N1C[C@H](C)[C@H](CN(C)S(=O)(=O)c2cccs2)Oc2ncc(C#Cc3ccc(C(F)(F)F)cc3)cc2C1=O | -2 | 87* | -21
C[C@@H]1CN([C@@H](C)CO)C(=O)c2cccc(NC(=O)c3ccncc3)c2O[C@H]1CN(C)S(=O)(=O)c1cccs1 | -1 | -20 | 13
Cc1ccc(S(=O)(=O)N(c2cccc(N=[N+]=[N-])c2)S(=O)(=O)c2ccc(C)cc2)cc1 | 0 | nt | nt
C[C@@H]1CCCCO[C@H](CN(C)C(=O)Nc2ccc(C(F)(F)F)cc2)[C@@H](C)CN([C@H](C)CO)C(=O)c2cc(NC(=O)Cc3ccccc3)ccc2O1 | -2 | 71* | -20
Cc1ccc(S(=O)(=O)N(C)C[C@H]2Oc3ccc(NS(=O)(=O)c4ccc(F)cc4)cc3CC(=O)N([C@H](C)CO)C[C@H]2C)cc1 | 1 | 63* | -4
C[C@H]1CN([C@@H](C)CO)C(=O)Cc2cc(NC(=O)Nc3ccc(F)cc3)ccc2O[C@@H]1CN(C)Cc1ccc(C(=O)Nc2ccccc2N)cc1 | -1 | 33 | 6
C[C@@H]1CN([C@H](C)CO)C(=O)c2cccc(NC(=O)c3ccncc3)c2O[C@H]1CN(C)Cc1ccc(C(F)(F)F)cc1 | 2 | 79* | 2
C[C@H]1CN([C@@H](C)CO)C(=O)c2cc(NC(=O)Nc3cccc4ccccc34)ccc2O[C@H]1CN(C)Cc1ccccc1 | 1 | -16 | -5
C[C@@H]1CN([C@H](C)CO)C(=O)c2cc(NS(C)(=O)=O)ccc2O[C@@H](C)CCCCO[C@@H]1CN(C)C(=O)C1CCCCC1 | 0 | nt | nt
Cc1ccc(S(=O)(=O)Nc2ccc3c(c2)C(=O)N([C@H](C)CO)C[C@H](C)[C@@H](CN(C)C(=O)Nc2ccc(C(F)(F)F)cc2)OCCCC[C@@H](C)O3)cc1 | 0 | 75* | -16
